{"source": "ChEMBL document CHEMBL1765047", "about": "“Synthesis and in vivo evaluation of (S)-6-(4-fluorophenoxy)-3-((1-[11C]methylpiperidin-3-yl)methyl)-2-o-tolylquinazolin-4(3H)-one, a potential PET tracer for growth hormone secretagogue receptor (GHSR)” (Bioorg Med Chem, 2011)", "key": {"Hypothalamus": {"system": "Hypothalamus", "assay": "Drug uptake in CD1 mouse hypothalamus at 0.1 mCi, iv after 60 mins by gamma scintillation counting", "format": "ADME, organism-based", "details": "in vivo, 1 h", "outline": "(§1)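 Baseline regional brain study in male CD1 mice (23-28 g) injected via tail vein with 0.1 mCi tracer in 0.2 mL saline (~4000 mCi/μmol). Killed at 10, 30, 60 or 90 min; brain regions dissected on ice, weighed and gamma-counted with injectate standards. Reported as %ID/g tissue, mean ± SD, n=3.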"}, "[1]": {"assay": "Drug uptake in CD1 mouse testis at 0.1 mCi, iv after 90 mins by gamma scintillation counting", "format": "ADME, organism-based", "details": "in vivo, 1.5 h", "outline": "(§2)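 Baseline whole-body distribution in male CD1 mice (23-28 g). Tracer 0.1 mCi in 0.2 mL saline (~4000 mCi/μmol) into lateral tail vein. Cervical dislocation at 10, 30 or 90 min; organs dissected on ice, weighed, gamma-counted alongside injectate aliquots as standards. Reported as %ID/g tissue, mean ± SD, n=5.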"}, "Cortex [2]": {"system": "Cortex", "assay": "Drug uptake in CD1 mouse cortex at 0.1 mCi, iv after 60 mins by gamma scintillation counting", "format": "ADME, organism-based", "details": "in vivo, 1 h", "outline": "as §1"}, "Cortex [3]": {"system": "Cortex", "assay": "Drug uptake in CD1 mouse cortex at 0.1 mCi, iv after 30 mins by gamma scintillation counting", "format": "ADME, organism-based", "details": "in vivo, 0.5 h", "outline": "as §1"}, "[4]": {"assay": "Drug uptake in CD1 mouse adrenal at 0.1 mCi, iv after 30 mins by gamma scintillation counting", "format": "ADME, organism-based, Adrenal gland", "details": "in vivo, 0.5 h", "outline": "as §2"}, "Cerebellum [5]": {"system": "Cerebellum", "assay": "Drug uptake in CD1 mouse cerebellum at 0.1 mCi, iv after 90 mins by gamma scintillation counting", "format": "ADME, organism-based", "details": "in vivo, 1.5 h", "outline": "as §1"}, "Heart": {"system": "Heart", "assay": "Drug uptake in CD1 mouse heart at 0.1 mCi, iv after 30 mins by gamma scintillation counting", "format": "ADME, organism-based", "details": "in vivo, 0.5 h", "outline": "as §2"}, "Blood [6]": {"system": "Blood", "assay": "Drug uptake in CD1 mouse blood at 0.1 mCi, iv after 90 mins in presence of (S)-6-(4-Fluorophenoxy)-3-(piperidin-3-ylmethyl)-2-o-tolylquinazolin-4(3H)-one", "format": "ADME, organism-based", "details": "in vivo, 1.5 h", "outline": "(§3)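 Blockade arm: male CD1 mice (23-28 g) given 1 mg/kg blocker s.c. in saline/alcohol 9:1, or vehicle alone, 15 min before tail-vein tracer (0.1 mCi in 0.2 mL saline, ~4000 mCi/μmol). Killed by cervical dislocation at 90 min; organs dissected on ice, weighed, gamma-counted against injectate standards; %ID/g tissue, mean ± SD, n=5.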"}, "Cerebellum [7]": {"system": "Cerebellum", "assay": "Drug uptake in CD1 mouse cerebellum at 0.1 mCi, iv after 60 mins by gamma scintillation counting", "format": "ADME, organism-based", "details": "in vivo, 1 h", "outline": "as §1"}, "Brain [8]": {"system": "Brain", "assay": "Drug uptake in CD1 mouse brain at 0.1 mCi, iv after 60 mins by gamma scintillation counting", "format": "ADME, organism-based", "details": "in vivo, 1 h", "outline": "as §1"}, "Liver [9]": {"system": "Liver", "assay": "Drug uptake in CD1 mouse liver at 0.1 mCi, iv after 90 mins by gamma scintillation counting", "format": "ADME, organism-based", "details": "in vivo, 1.5 h", "outline": "as §2"}, "Blood [10]": {"system": "Blood", "assay": "Drug uptake in CD1 mouse blood at 0.1 mCi, iv after 10 mins by gamma scintillation counting", "format": "ADME, organism-based", "details": "in vivo", "outline": "as §2"}, "Muscle tissue [11]": {"system": "Muscle tissue", "assay": "Drug uptake in CD1 mouse muscle at 0.1 mCi, iv after 30 mins by gamma scintillation counting", "format": "ADME, organism-based", "details": "in vivo, 0.5 h", "outline": "as §2"}, "Hippocampus [12]": {"system": "Hippocampus", "assay": "Drug uptake in CD1 mouse hippocampus at 0.1 mCi, iv after 30 mins by gamma scintillation counting", "format": "ADME, organism-based", "details": "in vivo, 0.5 h", "outline": "as §1"}, "Blood [13]": {"system": "Blood", "assay": "Drug uptake in CD1 mouse blood at 0.1 mCi, iv after 30 mins by gamma scintillation counting", "format": "ADME, organism-based", "details": "in vivo, 0.5 h", "outline": "as §2"}, "Muscle tissue [14]": {"system": "Muscle tissue", "assay": "Drug uptake in CD1 mouse muscle at 0.1 mCi, iv after 90 mins in presence of (S)-6-(4-Fluorophenoxy)-3-(piperidin-3-ylmethyl)-2-o-tolylquinazolin-4(3H)-one", "format": "ADME, organism-based", "details": "in vivo, 1.5 h", "outline": "as §3"}, "Cortex [15]": {"system": "Cortex", "assay": "Drug uptake in CD1 mouse cortex at 0.1 mCi, iv after 10 mins by gamma scintillation counting", "format": "ADME, organism-based", "details": "in vivo", "outline": "as §1"}, "Liver [16]": {"system": "Liver", "assay": "Drug uptake in CD1 mouse liver at 0.1 mCi, iv after 10 mins by gamma scintillation counting", "format": "ADME, organism-based", "details": "in vivo", "outline": "as §2"}, "Lung": {"system": "Lung", "assay": "Drug uptake in CD1 mouse lung at 0.1 mCi, iv after 90 mins in presence of (S)-6-(4-Fluorophenoxy)-3-(piperidin-3-ylmethyl)-2-o-tolylquinazolin-4(3H)-one", "format": "ADME, organism-based", "details": "in vivo, 1.5 h", "outline": "as §3"}, "Hippocampus [17]": {"system": "Hippocampus", "assay": "Drug uptake in CD1 mouse hippocampus at 0.1 mCi, iv after 60 mins by gamma scintillation counting", "format": "ADME, organism-based", "details": "in vivo, 1 h", "outline": "as §1"}, "Brain [18]": {"system": "Brain", "assay": "Drug uptake in CD1 mouse brain at 0.1 mCi, iv after 30 mins by gamma scintillation counting", "format": "ADME, organism-based", "details": "in vivo, 0.5 h", "outline": "as §1"}, "Cerebellum [19]": {"system": "Cerebellum", "assay": "Drug uptake in CD1 mouse cerebellum at 0.1 mCi, iv after 10 mins by gamma scintillation counting", "format": "ADME, organism-based", "details": "in vivo", "outline": "as §1"}, "Blood [20]": {"system": "Blood", "assay": "Drug uptake in CD1 mouse blood at 0.1 mCi, iv after 90 mins by gamma scintillation counting", "format": "ADME, organism-based", "details": "in vivo, 1.5 h", "outline": "as §2"}, "[21]": {"assay": "Drug uptake in CD1 mouse testis at 0.1 mCi, iv after 10 mins by gamma scintillation counting", "format": "ADME, organism-based", "details": "in vivo", "outline": "as §2"}, "Cerebellum [22]": {"system": "Cerebellum", "assay": "Drug uptake in CD1 mouse cerebellum at 0.1 mCi, iv after 30 mins by gamma scintillation counting", "format": "ADME, organism-based", "details": "in vivo, 0.5 h", "outline": "as §1"}}, "data": [{"smiles": "Cc1ccccc1-c1nc2ccc(Oc3ccc(F)cc3)cc2c(=O)n1C[C@H]1CCCN([11CH3])C1", "values": [{"measurement": "Drug uptake", "setting": "Hypothalamus", "result": 0.74, "unit": "% ID/g"}, {"measurement": "Drug uptake", "setting": "[1]", "result": 1.96, "unit": "% ID/g"}, {"measurement": "Drug uptake", "setting": "Cortex [2]", "result": 0.65, "unit": "% ID/g"}, {"measurement": "Drug uptake", "setting": "Cortex [3]", "result": 0.6, "unit": "% ID/g"}, {"measurement": "Drug uptake", "setting": "[4]", "result": 10.77, "unit": "% ID/g"}, {"measurement": "Drug uptake", "setting": "Cerebellum [5]", "result": 0.59, "unit": "% ID/g"}, {"measurement": "Drug uptake", "setting": "Heart", "result": 3.91, "unit": "% ID/g"}, {"measurement": "Drug uptake", "setting": "Blood [6]", "result": 2.01, "unit": "% ID/g"}, {"measurement": "Drug uptake", "setting": "Cerebellum [7]", "result": 0.59, "unit": "% ID/g"}, {"measurement": "Drug uptake", "setting": "Brain [8]", "result": 0.62, "unit": "% ID/g"}, {"measurement": "Drug uptake", "setting": "Liver [9]", "result": 13.46, "unit": "% ID/g"}, {"measurement": "Drug uptake", "setting": "Blood [10]", "result": 2.14, "unit": "% ID/g"}, {"measurement": "Drug uptake", "setting": "Muscle tissue [11]", "result": 3.02, "unit": "% ID/g"}, {"measurement": "Drug uptake", "setting": "Hippocampus [12]", "result": 0.59, "unit": "% ID/g"}, {"measurement": "Drug uptake", "setting": "Blood [13]", "result": 1.87, "unit": "% ID/g"}, {"measurement": "Drug uptake", "setting": "Muscle tissue [14]", "result": 2.22, "unit": "% ID/g"}, {"measurement": "Drug uptake", "setting": "Cortex [15]", "result": 0.63, "unit": "% ID/g"}, {"measurement": "Drug uptake", "setting": "Liver [16]", "result": 18.63, "unit": "% ID/g"}, {"measurement": "Drug uptake", "setting": "Lung", "result": 16.28, "unit": "% ID/g"}, {"measurement": "Drug uptake", "setting": "Hippocampus [17]", "result": 0.71, "unit": "% ID/g"}, {"measurement": "Drug uptake", "setting": "Brain [18]", "result": 0.57, "unit": "% ID/g"}, {"measurement": "Drug uptake", "setting": "Cerebellum [19]", "result": 0.63, "unit": "% ID/g"}, {"measurement": "Drug uptake", "setting": "Blood [20]", "result": 2.01, "unit": "% ID/g"}, {"measurement": "Drug uptake", "setting": "[21]", "result": 1.07, "unit": "% ID/g"}, {"measurement": "Drug uptake", "setting": "Cerebellum [22]", "result": 0.56, "unit": "% ID/g"}]}]}
